Test results taken from ChEMBL document CHEMBL5329172, “Chloroacetamide fragment library screening identifies new scaffolds for covalent inhibition of the TEAD·YAP1 interaction” (RSC Med Chem, 2023).
Active and inactive are the calls of the source. No cut-off for these calls is given here.

How the values were obtained:
[1] = molecular target: T1, YAP1-TEAD4 (Homo sapiens) (UniProt P46937+Q15561); test: (§1) Covalent inhibition of GST-tagged TEAD4 (217 to 434 residues) (unknown origin) expressed in Escherichia coli BL21 (DE3) cells/FAM-labelled YAP1 (60 to 99 residues)(unknown origin) protein-protein interaction assessed as protein-compound adduct formation at 100 uM incubated for 24 hrs at 4 degree C followed by mass spectrometry analysis
Procedure, shortened: (§2)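 Intact-protein MS: 2.5 μM protein (TEAD4 217–434 with GST cleaved, TEAD4C367S, TEAD1 209–426, TEAD2 217–447 or TEAD3 210–427) incubated with 100 μM compound in PBS for 24 h at 4 °C. Samples were centrifuged to remove precipitate, desalted on a C3 reverse-phase column with a water/acetonitrile 0.1% formic acid gradient, and masses were read by Q-TOF. Adduct peaks were reported as percent.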

[2] = molecular target: T1, YAP1-TEAD4 (Homo sapiens); test: as §1, with “assessed as additional protein-compound adduct” for “assessed as protein-compound adduct”; procedure, shortened: as §2
[3] = molecular target: T1, YAP1-TEAD4 (Homo sapiens); test: as §1, with “assessed as second protein-compound adduct” for “assessed as protein-compound adduct”; procedure, shortened: as §2
[4] = molecular target: T1, YAP1-TEAD4 (Homo sapiens); test: (§3) Inhibition of GST-tagged TEAD4 (217 to 434 residues) (unknown origin) expressed in Escherichia coli BL21 (DE3) cells/FAM-labelled YAP1 (60 to 99 residues)(unknown origin) protein-protein interaction assessed as maximum inhibition at 50 uM preincubated for 24 hrs at 4 degree C with TEAD4 followed by fluorescent labelled YAP1 addition by fluorescence polarization assay
Procedure, shortened: (§4)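 FP: 64 nM TEAD4, TEAD4C367S, TEAD2 or TEAD3, or 250 nM TEAD1, was preincubated with compound for 24 h at 4 °C in PBS with 0.01% Triton X-100. FAM-YAP1 60–99 peptide (disulfide-crosslinked) was then added at 16 nM final. Polarization was read at ex 485/em 535 nm. Percent inhibition was taken relative to no-compound and no-protein controls. The single-point primary screen used 50 μM.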

[5] = species: Homo sapiens; test: as §1, with “C367S mutant” for “(217 to 434 residues)”, “(DE3)/FAM-labelled” for “(DE3) cells/FAM-labelled”; procedure, shortened: as §2
[6] = molecular target: YAP1-TEAD4 (Homo sapiens, UniProt Q15561); test: as §3, with “interaction” for “interaction assessed as maximum inhibition at 50 uM”; procedure, shortened: as §4
[7] = test system: S2; test: Inhibition of uPAR (unknown origin) expressed in S2 cells/FAM-labelled alpha-helical peptide AE-147 (unknown origin) protein-protein interaction preincubated for 24 hrs at 4 degree C with uPAR followed by fluorescent labelled AE-147 addition by fluorescence polarization assay; details: Homo sapiens
Procedure, shortened: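 Counter-screen FP: 250 nM uPAR lacking the GPI anchor (from S2 cells) was preincubated with compound for 24 h at 4 °C in PBS with 0.01% Triton X-100. AE-147-FAM peptide was then added at 100 nM final and polarization read at ex 485/em 535 nm.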

[8] = species: Homo sapiens; test: as §3, with “TEAD4 C367S mutant” for “TEAD4 (217 to 434 residues)”, “interaction” for “interaction assessed as maximum inhibition at 50 uM”, “TEAD4 C367S mutant” for “TEAD4”; procedure, shortened: as §4

Sequence of YAP1-TEAD4 (P46937 whole entry): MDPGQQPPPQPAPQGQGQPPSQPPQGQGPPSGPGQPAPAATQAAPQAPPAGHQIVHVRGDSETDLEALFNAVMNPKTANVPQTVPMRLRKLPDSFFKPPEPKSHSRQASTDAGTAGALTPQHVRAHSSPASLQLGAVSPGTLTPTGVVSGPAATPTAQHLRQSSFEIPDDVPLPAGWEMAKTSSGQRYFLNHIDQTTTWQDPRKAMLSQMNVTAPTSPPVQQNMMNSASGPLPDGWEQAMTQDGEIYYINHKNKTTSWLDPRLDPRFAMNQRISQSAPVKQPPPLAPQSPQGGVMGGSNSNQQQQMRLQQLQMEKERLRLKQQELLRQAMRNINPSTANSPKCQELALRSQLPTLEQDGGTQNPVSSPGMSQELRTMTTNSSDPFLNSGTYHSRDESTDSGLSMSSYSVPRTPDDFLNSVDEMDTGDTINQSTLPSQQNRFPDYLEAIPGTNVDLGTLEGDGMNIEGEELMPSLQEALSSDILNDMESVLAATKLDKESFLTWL
Sequence of YAP1-TEAD4 (Q15561 whole entry): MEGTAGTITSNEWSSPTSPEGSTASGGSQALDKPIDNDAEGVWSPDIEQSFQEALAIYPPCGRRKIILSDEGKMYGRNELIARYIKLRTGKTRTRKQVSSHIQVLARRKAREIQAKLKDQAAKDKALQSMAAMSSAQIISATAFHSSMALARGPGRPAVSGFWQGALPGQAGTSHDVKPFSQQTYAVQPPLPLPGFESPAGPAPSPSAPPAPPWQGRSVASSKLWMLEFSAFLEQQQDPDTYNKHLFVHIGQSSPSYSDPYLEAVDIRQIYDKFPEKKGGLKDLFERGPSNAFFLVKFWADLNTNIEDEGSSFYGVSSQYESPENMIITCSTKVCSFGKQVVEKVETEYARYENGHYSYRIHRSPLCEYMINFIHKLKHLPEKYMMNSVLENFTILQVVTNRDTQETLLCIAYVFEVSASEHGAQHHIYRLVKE

With `COc1ccc(N(C(=O)CCl)C(C(=O)NCCc2ccccc2)c2cccs2)cc1Cl` (stereo not drawn) the percent protein-compound adduct formation [1] was 51%, the percent protein-compound adduct formation [2] was 15% and the percent second protein-compound adduct [3] was 12%. The Imax [4] was 39%, the inhibition [5] was “inactive” and the IC50 [6] was 1.1 µM. For the same compound, the inhibition [7] was “inactive” and the inhibition [8] was “inactive”.

In the case of `COc1ccc(C(C(=O)NC2CCCCCC2)N(Cc2cccs2)C(=O)CCl)cc1` (stereo not drawn), the percent protein-compound adduct formation [1] is reported as 32%, the Imax [4] is reported as 41% and the inhibition [5] is reported as “inactive”. The IC50 [6] was 4.8 µM, the inhibition [7] was “inactive” and the inhibition [8] was “inactive”.

`COc1ccc(C(C(=O)NC2CCCCCC2)N(Cc2ccccc2)C(=O)CCl)cc1` (stereo not drawn) was tested, and the percent protein-compound adduct formation [1] was 31%, the Imax [4] was 49% and the inhibition [5] was “inactive”. For the same compound, the IC50 [6] was 7.4 µM, the inhibition [7] was “inactive” and the inhibition [8] was “inactive”.

In the case of `Cc1ccc(C2CC(c3cccs3)=NN2C(=O)CCl)cc1` (stereo not drawn), the percent protein-compound adduct formation [1] is reported as 27%, the Imax [4] is reported as 41% and the inhibition [5] is reported as “inactive”. For the same compound, the IC50 [6] was 3.8 µM, the inhibition [7] was “inactive” and the inhibition [8] was “inactive”.

With `COc1ccc(C2=NN(C(=O)CCl)C(c3nc4ccccc4[nH]3)C2)cc1` (stereo not drawn) the percent protein-compound adduct formation [1] was 38%, the percent second protein-compound adduct [3] was 30% and the Imax [4] was 45%. The inhibition [5] was “inactive”, the IC50 [6] was 5.8 µM and the inhibition [7] was “inactive”. The inhibition [8] was “inactive”.

Compound `COc1ccc(CN(C(=O)CCl)C(C(=O)NC2CCCCC2)c2cccs2)cc1` (stereo not drawn) has a percent protein-compound adduct formation [1] of 12%, a percent protein-compound adduct formation [2] of 30% and a percent second protein-compound adduct [3] of 20%. For the same compound, the Imax [4] was 67%, the inhibition [5] was “inactive” and the IC50 [6] was 13 µM. For the same compound, the inhibition [7] was “inactive” and the inhibition [8] was “inactive”.

For `O=C(CCl)N1CCN(S(=O)(=O)c2ccc(Cl)cc2[N+](=O)[O-])CC1`, the percent protein-compound adduct formation [1] was 54%, the percent second protein-compound adduct [3] was 31% and the inhibition [7] was “inactive”. For the same compound, the inhibition [8] was “inactive”.

`Cc1ccc(S(=O)(=O)N2CCN(C(=O)CCl)CC2)cc1C` gave a percent protein-compound adduct formation [1] of 38%, an Imax [4] of 48% and an IC50 [6] of 22.8 µM. The inhibition [7] was “inactive” and the inhibition [8] was “inactive”.

`O=C(CCl)N1N=C(c2ccc(Br)cc2)CC1c1ccc(F)cc1` (stereo not drawn) was tested, and the percent protein-compound adduct formation [1] was 27%, the Imax [4] was 41% and the inhibition [5] was “inactive”. For the same compound, the IC50 [6] was 1.5 µM, the inhibition [7] was “inactive” and the inhibition [8] was “inactive”.

`COc1ccc(C(C(=O)NCCc2ccccc2)N(Cc2cccs2)C(=O)CCl)cc1` (stereo not drawn) was tested, and the percent protein-compound adduct formation [1] was 47%, the Imax [4] was 42% and the inhibition [5] was “inactive”. The IC50 [6] was 10.5 µM, the inhibition [7] was “inactive” and the inhibition [8] was “inactive”.

Compound `Cc1ccc(S(=O)(=O)N2CCN(C(=O)CCl)C2c2ccccc2)cc1` (stereo not drawn) has a percent protein-compound adduct formation [1] of 52%, a percent second protein-compound adduct [3] of 23% and an Imax [4] of 50%. For the same compound, the IC50 [6] was under 1 µM, the inhibition [7] was “inactive” and the inhibition [8] was “inactive”.

`O=C(CCl)N1N=C2/C(=C/c3ccco3)CCCC2C1c1ccco1` (stereo not drawn) was tested, and the percent protein-compound adduct formation [1] was 32%, the percent second protein-compound adduct [3] was 10% and the Imax [4] was 67%. For the same compound, the inhibition [5] was “inactive”, the IC50 [6] was 7.8 µM and the inhibition [7] was “inactive”. The inhibition [8] was “inactive”.

`COc1ccc(CN(C(=O)CCl)C(C(=O)NC2CCCCCC2)c2ccc(OC)cc2)cc1` (stereo not drawn) was tested, and the percent protein-compound adduct formation [1] was 37%, the Imax [4] was 45% and the inhibition [5] was “inactive”. The IC50 [6] was 5.5 µM, the inhibition [7] was “inactive” and the inhibition [8] was “inactive”.

`O=C(CCl)N1N=C(c2cccs2)CC1c1cccs1` (stereo not drawn) was tested, and the percent protein-compound adduct formation [1] was 45%, the percent second protein-compound adduct [3] was 9% and the Imax [4] was 46%. For the same compound, the inhibition [5] was “inactive”, the IC50 [6] was 4.7 µM and the inhibition [7] was “inactive”. The inhibition [8] was “inactive”.

In the case of `Cc1ccc(S(=O)(=O)N2CCN(C(=O)CCl)C2)cc1`, the percent protein-compound adduct formation [1] is reported as 75%, the percent second protein-compound adduct [3] is reported as 25% and the Imax [4] is reported as 49%. The IC50 [6] was 1.9 µM, the inhibition [7] was “inactive” and the inhibition [8] was “inactive”.

Work on `Cc1ccc2c(c1)c1c3n2CCN(C(=O)CCl)C3CCC1` (stereo not drawn) yielded a percent protein-compound adduct formation [1] of 29%, a percent protein-compound adduct formation [2] of 30% and a percent second protein-compound adduct [3] of 30%. For the same compound, the Imax [4] was 50%, the IC50 [6] was 2 µM and the inhibition [7] was “inactive”. For the same compound, the inhibition [8] was “inactive”.

For `O=C(CCl)N1N=C(c2ccc(Cl)cc2)CC1c1ccco1` (stereo not drawn), the percent protein-compound adduct formation [1] was 64%, the percent second protein-compound adduct [3] was 18% and the Imax [4] was 62%. The inhibition [5] was “inactive”, the IC50 [6] was 6 µM and the inhibition [7] was “inactive”. For the same compound, the inhibition [8] was “inactive”.

With `COc1ccc(C(C(=O)NC2CCCCCC2)N(Cc2ccc(C)cc2)C(=O)CCl)cc1` (stereo not drawn) the percent protein-compound adduct formation [1] was 25%, the Imax [4] was 36% and the inhibition [5] was “inactive”. The IC50 [6] was 4.4 µM, the inhibition [7] was “inactive” and the inhibition [8] was “inactive”.

With `O=C(NCCc1ccccc1)C(c1cccs1)N(C(=O)CCl)c1ccc(Cl)cc1` (stereo not drawn) the percent protein-compound adduct formation [1] was 15%, the Imax [4] was 40% and the inhibition [5] was “inactive”. For the same compound, the IC50 [6] was 4 µM, the inhibition [7] was “inactive” and the inhibition [8] was “inactive”.

`COc1ccc(C2=NN(C(=O)CCl)C(c3cccc(OC)c3OC)C2)cc1` (stereo not drawn) was tested, and the percent protein-compound adduct formation [1] was 42%, the Imax [4] was 39% and the inhibition [5] was “inactive”. For the same compound, the IC50 [6] was 1.1 µM, the inhibition [7] was “inactive” and the inhibition [8] was “inactive”.

`O=C(CCl)N1N=C(c2ccccc2)CC1c1ccccc1` (stereo not drawn) gave a percent protein-compound adduct formation [1] of 38%, a percent second protein-compound adduct [3] of 21% and an Imax [4] of 52%. The inhibition [5] was “inactive”, the IC50 [6] was 5.9 µM and the inhibition [7] was “inactive”. The inhibition [8] was “inactive”.

Work on `O=C(CCl)N1CCN(S(=O)(=O)/C=C/c2ccccc2)CC1` yielded a percent protein-compound adduct formation [1] of 73%, an Imax [4] of 49% and an IC50 [6] of 4.9 µM. The inhibition [7] was “inactive” and the inhibition [8] was “inactive”.
